# Screening data (PubChem BioAssay)
# A selection: hits, their analogues and other compounds. The true share with any hit is near 2.3%.
# OXTR ag: human OXTR agonism. activation, % at 3 µM. CHO-OTR cells, Fluo-8 calcium fluorescence; normalized: DMSO 0%, oxytocin 100%. AID 2435. actives 0.32% (n = 320,000). P30559;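 active means activation above the mean of all tested compounds plus 3 SD, cutoff set per screening run, cut at about 20% in these data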;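 further: peak over basal fluorescence ratio from a 100 s FLIPR kinetic read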
# TAAR1 antag: antagonists of human TAAR1; CHO RD-HGA16 TAAR1, Fluo-8 calcium fluorescence, antagonist; inhibition, % at 3 µM; actives 1.5% (n = 360,000); AID 624466;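 active means inhibition above a per-plate cutoff, the mean inhibition of test compounds on that plate plus 3 SD, cut at about 49% in these data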
#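 System: RD-HGA16 CHO cells with stable hTAAR1 and Gα16 | Probe or stimulus: EC80 β-phenethylamine stimulus | Dosing: 3 µM, single point | Times: Dye loading 75 min at 37 °C, then 30 min room temperature | Measured by: Fluo-8 calcium-sensitive fluorescence | Read-out basis: % inhibition of agonist calcium response | Replicates: n of 1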
# OXTR potentiate: human OXTR potentiation | CHO-OTR cells, Fluo-8 calcium fluorescence, potentiator mode; 0% = oxytocin EC15, 100% = EC100 | P30559 | activation, % at 3 µM | actives 0.061% (n = 320,000) | AID 2445;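 active means activation above that plate's cutoff, the mean activation of tested compounds plus 3 SD, cut at about 6.6% in these data, passing the limit was not always enough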
#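 System: human OTR in CHO cells; Also added: sub-maximal oxytocin, roughly EC15; Timing: compound 6 min at room temperature before oxytocin, 100 s read; Technique: Fluo-8 intracellular calcium fluorescence, ex 470-495, em 515-575 nm; Controls: oxytocin EC15 low and EC100 high; Replication: singlicate.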
# TAAR1 ag: agonists of human TAAR1; Q96RJ0; AID 624467; CHO RD-HGA16 TAAR1, Fluo-8 calcium fluorescence; vehicle wells 0%, saturating PEA agonist 100%; actives 0.99% (n = 360,000); activation, % at 3 µM;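 active means activation above the mean activation of all test compounds in the run plus 3 SD, cut at about 38% in these data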
#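 System: CHO RD-HGA16 cells carrying human TAAR1 plus Gα16; Incubation: 17-24 h seeding, 75 min 37 °C dye, 30 min RT; Measured by: Fluo-8 fluorescence, 5 s baseline then 140 s kinetic read; Control set: DMSO and PEA EC100; Replication: single well for each compound.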
# V1R ag counter: V1a receptor agonism, counter-screen for OXTR agonists. P37288. CHO-V1R cells, Fluo-8 calcium fluorescence, agonist mode; 0% DMSO, 100% 3 nM vasopressin. activation, % at 3 µM. actives 0.25% (n = 320,000);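 active means activation above the mean activation of all tested compounds plus 3 SD, per screening run, cut at about 20% in these data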;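 further: signal is peak over basal fluorescence ratio across a 100 second FLIPR read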
# Target sequence (P37288 whole entry, looked up): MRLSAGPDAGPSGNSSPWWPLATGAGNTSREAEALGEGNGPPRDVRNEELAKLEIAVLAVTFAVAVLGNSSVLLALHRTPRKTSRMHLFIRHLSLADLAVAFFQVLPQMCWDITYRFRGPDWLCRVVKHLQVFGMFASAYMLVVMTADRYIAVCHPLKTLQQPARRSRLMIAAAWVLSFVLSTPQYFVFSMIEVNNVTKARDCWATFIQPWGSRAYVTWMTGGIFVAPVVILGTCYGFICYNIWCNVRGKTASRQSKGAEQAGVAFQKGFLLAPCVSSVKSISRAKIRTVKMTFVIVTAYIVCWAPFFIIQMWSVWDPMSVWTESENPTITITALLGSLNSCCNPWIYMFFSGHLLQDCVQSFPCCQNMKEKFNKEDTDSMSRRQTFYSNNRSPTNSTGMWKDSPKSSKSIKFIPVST
# Numbers stand for hits; n = inactive; x = no result shown; ! = a repeat was not active.
SMILES,OXTR ag,TAAR1 antag,OXTR potentiate,TAAR1 ag,V1R ag counter
COc1ccc(Cc2c(C3CCCCC3)nc3ccc(C)cn23)c(C)c1,x,n,x,n,x
Cc1ccc(SCCNC(=S)Nc2cc(C)cc(C)c2)cc1,n,65,n,n,n
COC(=O)c1cc(S(=O)(=O)NCc2ccc(F)cc2)cn1C,n,n,n,n,n
O=C(Nc1ccc(F)c(Cl)c1)C1CCCC1,n,n,n,n,n
Cn1c(=O)c2ncn(C)c2n(C)c1=O,x,n,x,n,x
CCCCOc1ccc(C(=O)N2CCN(c3ncccn3)CC2)cc1,n,n,n,n,n
CN1CCC/C1=C/C=C1\SC(=S)NC1=O,46,n,n,n,24
Cc1cc(C)cc(N(CC(=O)NCc2ccc(F)cc2)C(=O)c2snc(C(N)=O)c2N)c1,n,n,n,41,n
COC(=O)[C@]12CCCCC=C1N(Cc1ccc3c(c1)OCO3)C(=O)[C@H](CC(=O)NCC1CCCCC1)C2,x,50,x,n,x
O=C1N[C@@H](Cc2c[nH]c3ccccc23)COC(=O)[C@H](Cc2ccc(F)cc2)C/C=C\C[C@@H]1CC(=O)N(CCO)Cc1ccccc1,n,n,n,n,n
CNC(=O)c1[nH]cnc1C(=O)N[C@@H](C)C(=O)OCc1ccccc1,n,n,n,n,n
COC(=O)C1=C(C)N(C)C(=NCc2cc(OC)c(OC)c(OC)c2)NC1c1cccc(F)c1 (centres undefined),x,n,x,n,x
CCOc1ccc(-c2ccc(/C=C3/C(=N)N4C=CSC4=NC3=O)o2)c([N+](=O)[O-])c1,n,n,n,n,n
CC(CCC(C)C(C)(C)C)[C@@H]1CC[C@H]2C3C[C@H](OS(O)(=S)=S)[C@H]4C[C@H](OS(O)(=S)=S)[C@@H](OS(O)(=S)=S)C[C@]4(C)[C@H]3CC[C@]12C (stereo partly drawn) (tested in a mixture with another compound),58.5,x,n,x,71.0!
COc1ccc(N2CCN(C(=O)c3ccc(C)c(NC(=O)C4=C(C)OCCS4)c3)CC2)cc1,n,n,n,n,n
CSc1nsc(SC)c1C(=O)N1CCN(S(=O)(=O)c2ccc(C)cc2)C1C(C)C (centres undefined),n,49.2,n,n,n
COc1ccc(Nc2sc(C(=O)c3ccc(Cl)cc3)c(N)c2C(=O)Nc2ccccc2OC)cc1,47.2,72.6,n,106.6,40.3
O=C(O)[C@H](Cc1ccccc1)N1Cc2ccccc2C1=O,n,n,n,n,n
COc1ccc(-c2noc(CCCC(=O)NCCc3ccccc3)n2)cc1OC,n,n,n,58,n
O=C(CCc1ccccc1)N/N=C/c1cccc(O)c1,n,n,n,n,n
COc1cccc(NC(=O)CN(C)C(=O)c2ccc(-c3ccc(Cl)cc3)o2)c1,n,n,n,n,n
O=C(Cc1ccccc1)Nc1ccc(C(=O)Nc2ccc(O)cc2)cc1,n,n,n,n,n
CCOC(=O)N(C)C[C@H]1OCc2cn(nn2)CCCC(=O)N([C@@H](C)CO)C[C@@H]1C,x,n,x,n,x
Cc1cc2nc3c(=O)n(CCc4ccccc4)c(=O)[nH]c3nc2cc1N,64,n,n,39,41
Cn1c(Cc2ccccc2)nnc1SCC(=O)NC1CCCC1,n,n,n,n,n
SMILES,OXTR ag,TAAR1 antag,OXTR potentiate,TAAR1 ag,V1R ag counter
CN1CCN(CCNC(=O)c2ccc3nc(-c4ccc(F)cc4)c(-c4ccc(F)cc4)nc3c2)CC1,n,n,n,n,n
O=C(c1ccc(Cl)c(S(=O)(=O)N2CCc3ccccc32)c1)N1CCN(c2ccccc2O)CC1,n,61,n,n,n
O=C(NNC(=O)c1cc(-c2ccco2)nc2ccccc12)c1ccccc1,n,50,n,n,n
CCNC(=O)c1cc2c(c(-c3cccc(-c4cncnc4)c3)n1)[C@@H](CCO)N(C(C)=O)C2,x,n,x,n,x
O=C(Nc1ccc(F)cc1)Nc1ccc(S(=O)(=O)N2CCCC2)cc1,n,51,n,48,n
COc1ccc(-c2cc(C(=O)Nc3c(C)n(C)n(-c4ccccc4)c3=O)c3ccccc3n2)cc1OC,n,54.6,n,n,n
COc1ccc(C2=NOC(Cn3nc(C(=O)NCc4cccc(C(F)(F)F)c4)cc3-c3ccccc3)C2)cc1 (centres undefined),n,55,n,n,n
C[C@H](CO)N1C[C@H](C)[C@H](CN(C)C(=O)Nc2cccc(F)c2)OCc2cnnn2CCCC1=O,x,n,x,n,x
Cc1ccc(/C=C2\CCC3=C2OC(N)=C(C#N)C3c2ccc(C)cc2)cc1 (centres undefined),23,x,n,x,43
CCCC(=O)Nc1nc(C)c(C(C)=O)s1,n,n,n,n,n
O=c1[nH]c2ccccc2nc1/C=C(\O)c1cccs1,23,n,n,n,29
Cc1ccsc1/C=N/NC(=O)c1nnn(-c2nonc2N)c1CN(C)c1ccccc1,n,48.9,n,n,n
CN(CC(=O)Nc1cccc(F)c1)CC(=O)Nc1cccc(S(=O)(=O)N(C)c2ccccc2)c1,x,62.8,x,n,x
COc1cccc(-c2ccc(C#N)c(SCC(=O)NCCc3cccc(Cl)c3)n2)c1,n,72.1,n,n,n
Clc1ccc2[nH]c3c(NCC4CCCO4)ncnc3c2c1 (centres undefined),n,54,n,n,n
CCCCNC(=O)c1ccc(N2CCOCC2)c(NS(=O)(=O)c2ccc(OC)cc2)c1,n,n,n,n,n
O=C(CNC(=O)c1[nH]cnc1C(=O)N[C@@H](Cc1ccccc1)C(=O)OCc1ccccc1)OCc1ccccc1,n,63.9,n,n,n
Cc1cc(N/N=C/c2ccccc2)nc(N)n1,n,n,n,41,n
CCCCn1c(=O)[nH]c2nc3cc(N)ccc3nc2c1=O,50,n,n,n,30
CCCCCCCCN1C(=O)[C@H](CC(=O)NCCCN2CCCC2=O)C[C@@]2(C(=O)OC)CCCCC=C12,x,n,x,n,x
O=C1CC(N2CCN(c3ccc(F)cc3)CC2)C(=O)N1c1ccc2c(c1)OCO2 (centres undefined),n,n,n,n,n
COc1ccccc1CC(=O)Nc1ccc(-c2nnc(-c3ccco3)o2)cc1,n,n,n,n,n
COc1ccccc1N1CCN(C(=O)c2cc3c(C)nc4ccccc4c3o2)CC1,n,54,n,n,n
O=S(=O)([O-])C/C(=C\c1ccc(Cl)cc1)c1cc[n+](CCO)cc1,n,n,n,n,n
O=C(/C=C/c1ccccc1)Nc1cccc(C(=O)NCCCCc2ccccc2)c1,x,67,x,n,x
CC(C)(C)OC(=O)C[C@H]1C/C=C\C[C@@H](CC(=O)N[C@@H](CO)Cc2ccccc2)C(=O)NC[C@@H](c2ccccc2)OC1=O,n,n,n,n,n
CC1(C)S[C@@H]2C(C(=O)OCc3ccccc3)NC(=O)N2C1C(=O)OCc1ccccc1 (some centres undefined),n,51,n,n,n
Cc1ccccc1Cn1nc(C)c(NC(=O)C2c3ccccc3Oc3ccccc32)c1C,n,n,n,39,n
Cc1cccc(OCCSc2nc3c([nH]2)c(=N)ncn3Cc2ccccc2)c1,n,55.5,n,n,n
